Experimental data taken from ChEMBL document CHEMBL1143386, “Prodrugs of perzinfotel with improved oral bioavailability” (J Med Chem, 2009).

What was measured:
Type in all cases: physicochemical
[1] = Chemical stability at pH 4.5 after 4 hrs; conditions: buffer, read-out: Stability
How it was run: (§1)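 Compound at 0.01 mg/mL final in a 9:1 mix of aqueous buffer (pH 1.0, 4.5, 6.6 or 7.4) or simulated gastric fluid with acetonitrile, held at 37 °C in the autosampler. Injected every 4 h over 24 h onto C8 HPLC. Percent remaining from peak area at 304 nm, corrected by internal standard; products confirmed by LC/MS (-ESI).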

[2] = Chemical stability at pH 7.4 after 4 hrs; conditions: buffer, read-out: Stability; how it was run: as §1
[3] = Chemical stability in simulated gastric fluid after 4 hrs; conditions: read-out: Stability; how it was run: as §1
[4] = Chemical stability at pH 6.6 after 4 hrs; conditions: buffer, read-out: Stability; how it was run: as §1
[5] = Chemical stability at pH 1 after 4 hrs; conditions: buffer, read-out: Stability; how it was run: as §1

- remaining at 4 h [1]: 100%
- remaining at 4 h [2]: 94.1%
- remaining at 4 h [3]: 100%
- remaining at 4 h [4]: 97.7%
- remaining at 4 h [5]: 100%
SMILES: CC(C)OC(=O)OCOP(=O)(CCN1CCCNc2c1c(=O)c2=O)OCOC(=O)OC(C)C
